Experimental data from ChEMBL document CHEMBL3286372, “Design, synthesis and structure-activity relationship of novel semi-synthetic flavonoids as antiproliferative agents” (2014).

How the values were obtained:
[1] = Growth inhibition of human Hs 578T cells after 48 hrs by coulter counting analysis; format: functional
In short: (§1)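 NCI five-dose screen at 0.01-100 µM, diluted from DMSO stocks in buffered saline (final DMSO <1%). Cells at 6×10^4 cells/ml in RPMI 1640 with 10% FBS, in duplicate wells, at 37 °C under 5% CO2 for 48 h. Cells diluted tenfold in saline and Coulter-counted. GI50, TGI and LC50 taken from log concentration-growth inhibition curves.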

[2] = Growth inhibition of human OVCAR3 cells after 48 hrs by coulter counting analysis; format: functional; details: OVCAR-3, 48 h
In short: (§2)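 Five-dose NCI-60 follow-up, 0.01–100 µM, made from DMSO stock in buffered saline (final DMSO <1%), in duplicate wells. Cells in RPMI 1640 with 10% FBS at 6×10^4 cells/ml, 37 °C, 5% CO2, 48 h. Cells diluted tenfold in saline, Coulter-counted and corrected for dilution. GI50, TGI and LC50 taken from log concentration–percent growth curves.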

ACHN = experiment: Growth inhibition of human ACHN cells after 48 hrs by coulter counting analysis; format: functional; in short: as §1
[3] = Growth inhibition of human BT549 cells after 48 hrs by coulter counting analysis; format: functional; details: BT-549, 48 h; in short: as §1
SK-MEL-2 = experiment: Growth inhibition of human SK-MEL-2 cells after 48 hrs by coulter counting analysis; format: functional; details: SK-MEL-2, 48 h; in short: as §2
[4] = Growth inhibition of human SF295 cells after 48 hrs by coulter counting analysis; format: functional; details: SF-295, 48 h; in short: as §2
[5] = Growth inhibition of human HCC2998 cells after 48 hrs by coulter counting analysis; format: functional; details: HCC 2998, 48 h; in short: as §1
NCI-H226 = experiment: Growth inhibition of human NCI-H226 cells after 48 hrs by coulter counting analysis; format: functional; details: NCI-H226, 48 h; in short: as §2
MCF7 = experiment: Growth inhibition of human MCF7 cells after 48 hrs by coulter counting analysis; format: functional; details: MCF7, 48 h; in short: as §1
T47D = experiment: Growth inhibition of human T47D cells after 48 hrs by coulter counting analysis; format: functional; in short: as §2
[6] = target: Glycogen synthase kinase-3 beta (Homo sapiens) (UniProt P49841); experiment: Inhibition of GSK-3beta (unknown origin) at 20 uM after 30 mins by scintillation counting analysis relative to control
Chain of Glycogen synthase kinase-3 beta (Homo sapiens) (P49841 whole entry, looked up): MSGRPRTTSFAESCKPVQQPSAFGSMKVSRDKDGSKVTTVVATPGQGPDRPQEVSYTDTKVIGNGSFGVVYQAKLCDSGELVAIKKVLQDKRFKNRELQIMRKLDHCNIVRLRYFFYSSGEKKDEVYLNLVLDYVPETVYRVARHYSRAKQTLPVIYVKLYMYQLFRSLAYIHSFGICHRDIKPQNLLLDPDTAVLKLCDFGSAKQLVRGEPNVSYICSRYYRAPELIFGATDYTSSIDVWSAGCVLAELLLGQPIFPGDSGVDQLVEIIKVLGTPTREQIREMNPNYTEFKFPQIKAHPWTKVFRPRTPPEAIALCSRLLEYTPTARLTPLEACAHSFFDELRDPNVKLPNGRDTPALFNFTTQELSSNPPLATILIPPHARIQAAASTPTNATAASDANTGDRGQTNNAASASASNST
In short: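 Recombinant kinases, cloned, expressed and purified in-house. Radiometric ³³P-ATP assay with kinase at ~10-50 nM final and 1-5 µg peptide or protein substrate. Compound at 20 µM final, in duplicate. Reaction started by adding ATP, run 30 min at ambient temperature, then spotted on P81 phosphocellulose. Plates washed in 1% phosphoric acid and counted by scintillation. No-substrate blank subtracted. Result is mean % activity change versus DMSO control.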

M14 = experiment: Growth inhibition of human M14 cells after 48 hrs by coulter counting analysis; format: functional; details: M14, 48 h; in short: as §1
[7] = Growth inhibition of human HOP92 cells after 48 hrs by coulter counting analysis; format: functional; details: HOP-92, 48 h; in short: as §1
[8] = Growth inhibition of human SF539 cells after 48 hrs by coulter counting analysis; format: functional; details: SF-539, 48 h; in short: as §2
NCI-H522 = experiment: Growth inhibition of human NCI-H522 cells after 48 hrs by coulter counting analysis; format: functional; details: NCI-H522, 48 h; in short: as §2
CCRF-CEM = experiment: Growth inhibition of human CCRF-CEM cells after 48 hrs by coulter counting analysis; format: functional; in short: as §1
SNB-19 = experiment: Growth inhibition of human SNB19 cells after 48 hrs by coulter counting analysis; format: functional; details: SNB-19, 48 h; in short: as §2
HT-29 = experiment: Growth inhibition of human HT-29 cells after 48 hrs by coulter counting analysis; format: functional; details: HT-29, 48 h; in short: as §1
MDA-MB-468 = experiment: Growth inhibition of human MDA-MB-468 cells after 48 hrs by coulter counting analysis; format: functional; details: MDA-MB-468, 48 h; in short: as §2
NCI-H23 = experiment: Growth inhibition of human NCI-H23 cells after 48 hrs by coulter counting analysis; format: functional; details: NCI-H23, 48 h; in short: as §2
MDA-MB-231 = experiment: Growth inhibition of human MDA-MB-231 cells after 48 hrs by coulter counting analysis; format: functional; details: MDA-MB-231, 48 h; in short: as §1
[9] = Growth inhibition of human MOLT4 cells after 48 hrs by coulter counting analysis; format: functional; details: MOLT-4, 48 h; in short: as §2
A498 = experiment: Growth inhibition of human A498 cells after 48 hrs by coulter counting analysis; format: functional; details: A498, 48 h; in short: as §1
[10] = Growth inhibition of human RXF393 cells after 48 hrs by coulter counting analysis; format: functional; details: RXF 393, 48 h; in short: as §2
[11] = Growth inhibition of human UACC62 cells after 48 hrs by coulter counting analysis; format: functional; details: UACC-62, 48 h
In short: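 NCI five-dose screen, 0.01-100 µM, from DMSO stocks diluted in buffer saline (final DMSO <1%). Cells grown in RPMI 1640 + 10% FBS, seeded at 6×10^4 cells/ml, in duplicate wells. Exposure 48 h at 37 °C, 5% CO2. Cells diluted 10-fold in saline and counted by Coulter counter. GI50 derived from log concentration–percent growth inhibition curves. Controls carried matching PBS/saline/DMSO.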

[12] = Growth inhibition of human LOXIMVI cells after 48 hrs by coulter counting analysis; format: functional; details: LOX IMVI; in short: as §1
SNB-75 = experiment: Growth inhibition of human SNB75 cells after 48 hrs by coulter counting analysis; format: functional; details: SNB-75, 48 h; in short: as §2
NCI-H460 = experiment: Growth inhibition of human NCI-H460 cells after 48 hrs by coulter counting analysis; format: functional; details: NCI-H460, 48 h; in short: as §2
CAKI-1 = experiment: Growth inhibition of human CAKI-1 cells after 48 hrs by coulter counting analysis; format: functional; details: CAKI-1, 48 h; in short: as §1
NCI-H322M = experiment: Growth inhibition of human NCI-H322M cells after 48 hrs by coulter counting analysis; format: functional; in short: as §2
K562 = experiment: Growth inhibition of human K562 cells after 48 hrs by coulter counting analysis; format: functional; details: K562, 48 h; in short: as §1
RPMI-8226 = experiment: Growth inhibition of human RPMI8226 cells after 48 hrs by coulter counting analysis; format: functional; details: RPMI-8226, 48 h; in short: as §2
PC-3 = experiment: Growth inhibition of human PC3 cells after 48 hrs by coulter counting analysis; format: functional; details: PC-3, 48 h; in short: as §2
[13] = Growth inhibition of human NCI60 cells after 48 hrs by coulter counting analysis; format: functional; details: NCI60, 48 h
In short: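 Five-dose screen (0.01-100 µM, DMSO-solubilized, under 1% DMSO final), cells in RPMI 1640 + 10% FBS at 6×10^4 cells/ml, duplicate wells, 37 °C, 5% CO2, 48 h. Cells then diluted tenfold in saline and counted by Coulter counter with dilution correction. Controls held buffer/saline/DMSO at matching dilutions. GI50 derived from log concentration-percent growth inhibition curves.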

[14] = Growth inhibition of human NCI-ADR-RES cells after 48 hrs by coulter counting analysis; format: functional; in short: as §2
IGROV-1 = experiment: Growth inhibition of human IGROV1 cells after 48 hrs by coulter counting analysis; format: functional; details: IGROV-1, 48 h; in short: as §1

COc1ccc(-c2cc(=O)c3c(OC)c4ccoc4c(/C=C/C=O)c3o2)cc1
GI50 [1]: 10.4 µM
GI50 [2]: 3.92 µM
GI50 (ACHN): 19.3 µM
GI50 [3]: 2.14 µM
GI50 (SK-MEL-2): 9.06 µM
GI50 [4]: 3.4 µM
GI50 [5]: 13.7 µM
GI50 (NCI-H226): 2.93 µM
GI50 (MCF7): 1.63 µM
GI50 (T47D): 2.03 µM
inhibition [6]: 11%
GI50 (M14): 2.24 µM
GI50 [7]: 16.8 µM
GI50 [8]: 4.14 µM
GI50 (NCI-H522): 34.6 µM
GI50 (CCRF-CEM): 1.09 µM
GI50 (SNB-19): 3.16 µM
GI50 (HT-29): 18.1 µM
GI50 (MDA-MB-468): 3.58 µM
GI50 (NCI-H23): 2.8 µM
GI50 (MDA-MB-231): 4.22 µM
GI50 [9]: 1.84 µM
GI50 (A498): 17.2 µM
GI50 [10]: 2.15 µM
GI50 [11]: 1.77 µM
GI50 [12]: 1.08 µM
GI50 (SNB-75): 3.13 µM
GI50 (NCI-H460): 4.7 µM
GI50 (CAKI-1): 5.03 µM
GI50 (NCI-H322M): 5.06 µM
GI50 (K562): 2.8 µM
GI50 (RPMI-8226): 1.37 µM
GI50 (PC-3): 2.58 µM
LC50 [13]: 72.4 µM
TGI [13]: 26.3 µM
GI50 [14]: 2.84 µM
GI50 (IGROV-1): 13.6 µM

COc1c(C(=O)/C=C/c2ccc(Cl)cc2)c(O)c(Br)c2occc12
GI50 [2]: 1.91 µM
GI50 (ACHN): 5.09 µM
GI50 (SK-MEL-2): 4.16 µM
GI50 [4]: 6.67 µM
GI50 [5]: 2.5 µM
GI50 (NCI-H226): 2.84 µM
GI50 (MCF7): 2.36 µM
GI50 (T47D): 3.38 µM
inhibition [6]: 30%
GI50 (M14): 4.82 µM
GI50 [7]: 1.39 µM
GI50 (NCI-H522): 2.8 µM
GI50 (CCRF-CEM): 2.66 µM
GI50 (SNB-19): 8.24 µM
GI50 (HT-29): 4.11 µM
GI50 (MDA-MB-468): 2.13 µM
GI50 (NCI-H23): 3.25 µM
GI50 (MDA-MB-231): 4.33 µM
GI50 [9]: 2.09 µM
GI50 (A498): 3.92 µM
GI50 [10]: 2.37 µM
GI50 [11]: 3.47 µM
GI50 [12]: 2.2 µM
GI50 (SNB-75): 1.8 µM
GI50 (NCI-H460): 2.99 µM
GI50 (CAKI-1): 3.35 µM
GI50 (NCI-H322M): 5.22 µM
GI50 (K562): 2.88 µM
GI50 (RPMI-8226): 2.78 µM
GI50 (PC-3): 2.94 µM
LC50 [13]: 87.1 µM
TGI [13]: 28.8 µM
GI50 [14]: 3.07 µM
GI50 (IGROV-1): 3.04 µM

COc1ccccc1/C=C/C(=O)c1c(O)cc2occc2c1OC
GI50 [1]: 38.2 µM
GI50 [2]: 47.4 µM
GI50 (ACHN): 30 µM
GI50 [3]: 28.2 µM
GI50 (SK-MEL-2): > 100 µM
GI50 [4]: 16.6 µM
GI50 [5]: > 100 µM
GI50 (NCI-H226): 25.1 µM
GI50 (MCF7): 9.56 µM
GI50 (T47D): 55.9 µM
inhibition [6]: 17%
GI50 (M14): > 100 µM
GI50 [7]: 2.98 µM
GI50 [8]: 24.3 µM
GI50 (NCI-H522): > 100 µM
GI50 (CCRF-CEM): 9.72 µM
GI50 (SNB-19): 30.8 µM
GI50 (HT-29): > 100 µM
GI50 (MDA-MB-468): 10.3 µM
GI50 (NCI-H23): 22.4 µM
GI50 (MDA-MB-231): 33.1 µM
GI50 (A498): 46 µM
GI50 [10]: 14.9 µM
GI50 [11]: 23.7 µM
GI50 [12]: 30.1 µM
GI50 (SNB-75): 7.49 µM
GI50 (NCI-H460): > 100 µM
GI50 (CAKI-1): > 100 µM
GI50 (NCI-H322M): > 100 µM
GI50 (RPMI-8226): 23.5 µM
GI50 (PC-3): > 100 µM
LC50 [13]: 100 µM
TGI [13]: 89.1 µM
GI50 [14]: 29.6 µM
GI50 (IGROV-1): 26 µM
